Measurements as given in the M2OR odorant receptor database.

Each compound was assayed against T1, OR8D1 (Homo sapiens) (UniProt Q8WZ84). Details: stereoisomer not certain.
T1 sequence (whole entry): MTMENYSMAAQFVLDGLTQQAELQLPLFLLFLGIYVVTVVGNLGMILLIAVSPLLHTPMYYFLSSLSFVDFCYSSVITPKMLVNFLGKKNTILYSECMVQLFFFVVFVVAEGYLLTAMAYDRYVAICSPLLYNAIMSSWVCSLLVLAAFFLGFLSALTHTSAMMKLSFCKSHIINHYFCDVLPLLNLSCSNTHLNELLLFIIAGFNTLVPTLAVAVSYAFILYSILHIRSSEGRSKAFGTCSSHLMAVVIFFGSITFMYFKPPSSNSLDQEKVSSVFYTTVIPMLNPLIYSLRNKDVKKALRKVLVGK
Outline: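 Each receptor–molecule pair is labelled responsive or non-responsive (inactive) according to whether the original authors judged the measured signal statistically different from baseline. The data were taken from the main text and supplementary material of published papers and checked for typos and inconsistencies. Assay methods differed by source, with transient luciferase assays in mammalian cell lines being common.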
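Also: active if original authors judged signal statistically different from baseline.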

Odorant receptor agonist call, inactive:
CCCSSSCCC
CCOC(=O)C(C)C
COc1ccc(C)cc1O
CCOC(=O)CCC(C)C
CCCCCCCC1CCC(=O)O1 (configuration not stated)
COC1=C(C)OC(C)C1=O (configuration not stated)
COC(=O)C=Cc1ccccc1
CCc1ccc(O)cc1
C=C(C)c1ccc(C)cc1
CC=CC(=O)C(C)CC (configuration not stated)
CC(C)c1ccc(C=O)cc1
CCC(=O)C1=NCCC1
CCC(S)C(C)=O (configuration not stated)
CC(=O)OCCC(C)C
CC(=O)c1ccc(C)cc1
CCOC(=O)CCSC
CC(=O)C1=NCCS1
CCCCC1CCC(=O)O1 (configuration not stated)
CCCC1CCCC(=O)O1 (configuration not stated)
CCC=CCCC=CCO
CCCCCC(C)O (configuration not stated)
COc1nccnc1CC(C)C
CCCCC(=O)OCC
CCCCCCCCCC(=O)[O-].[H+]
CSCSC
CCOC(=O)C1CCCCC1
CC(C)CC=O
SCCc1ccccc1
CCCCCCC1CCC(=O)O1 (configuration not stated)
CCCCC=CC=O
O=C(O)CCc1ccccc1
C=CC(=O)CCCCC
Cc1c[nH]c2ccccc12
CCOC(C)OCC
CCCCCC(=O)OCC
CCOC(=O)C=Cc1ccccc1
CCCC(=O)C(C)CC (configuration not stated)
